The test system of test [1] is HCC1806. The test can be described thus: Cytotoxicity against human HCC1806 cells assessed as inhibition of cell viability incubated for 48 hrs by MTT assay. The conditions noted are these: HCC1806, 48 h. In kind it is functional, cell-based. The procedure, abridged: (§1)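 Log-phase cells seeded at 5 × 10^4 cells per mL in 96-well plates, cultured overnight at 37 °C, 5% CO2, then treated at 100, 50, 25, 12.5 and 6.25 μmol L−1, triplicate wells per concentration, for 48 h. MTT (20 μL of 5 mg ml−1) added for 4 h; after centrifugation the medium was removed and the formazan dissolved in DMSO. A570 was read and IC50 calculated. Cisplatin served as positive control.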
In general terms: Tetrazolium assays rely on reduction of a dye to a coloured formazan, in cell work by metabolically active cells.

The subject of another test is HeLa. The test can be described thus: Cytotoxicity against human HeLa cells assessed as inhibition of cell viability incubated for 48 hrs by MTT assay. In kind it is functional, cell-based. In a few lines: as §1
A further test deals with A549. Nature of the test: Cytotoxicity against human A549 cells assessed as inhibition of cell viability incubated for 48 hrs by MTT assay. The test is classed as functional, cell-based. The conditions noted are these: A549, 48 h. In a few lines:
as §1

Test [2] concerns HCC1806. The test can be described thus: Induction of apoptosis in human HCC1806 cells assessed as proportion of viable cells at 6 uM incubated for 24 hrs by AnnexinV-FITC/PI staining based flow cytometry (reference value: 86.0 %). In kind it is functional. (In general: In flow cytometry, cells or beads pass a laser one at a time.)
The target of test [3] is Vascular endothelial growth factor receptor 2 (Homo sapiens) (UniProt P35968). The test can be described thus: Inhibition of VEGFR-2 (unknown origin) at 50 uM incubated for 90 mins by Kinase-Glo MAX reagent based luminescence analysis relative to control. For orientation: In Kinase-Glo more light means more ATP remaining.
Chain of Vascular endothelial growth factor receptor 2 (Homo sapiens) (P35968 whole entry): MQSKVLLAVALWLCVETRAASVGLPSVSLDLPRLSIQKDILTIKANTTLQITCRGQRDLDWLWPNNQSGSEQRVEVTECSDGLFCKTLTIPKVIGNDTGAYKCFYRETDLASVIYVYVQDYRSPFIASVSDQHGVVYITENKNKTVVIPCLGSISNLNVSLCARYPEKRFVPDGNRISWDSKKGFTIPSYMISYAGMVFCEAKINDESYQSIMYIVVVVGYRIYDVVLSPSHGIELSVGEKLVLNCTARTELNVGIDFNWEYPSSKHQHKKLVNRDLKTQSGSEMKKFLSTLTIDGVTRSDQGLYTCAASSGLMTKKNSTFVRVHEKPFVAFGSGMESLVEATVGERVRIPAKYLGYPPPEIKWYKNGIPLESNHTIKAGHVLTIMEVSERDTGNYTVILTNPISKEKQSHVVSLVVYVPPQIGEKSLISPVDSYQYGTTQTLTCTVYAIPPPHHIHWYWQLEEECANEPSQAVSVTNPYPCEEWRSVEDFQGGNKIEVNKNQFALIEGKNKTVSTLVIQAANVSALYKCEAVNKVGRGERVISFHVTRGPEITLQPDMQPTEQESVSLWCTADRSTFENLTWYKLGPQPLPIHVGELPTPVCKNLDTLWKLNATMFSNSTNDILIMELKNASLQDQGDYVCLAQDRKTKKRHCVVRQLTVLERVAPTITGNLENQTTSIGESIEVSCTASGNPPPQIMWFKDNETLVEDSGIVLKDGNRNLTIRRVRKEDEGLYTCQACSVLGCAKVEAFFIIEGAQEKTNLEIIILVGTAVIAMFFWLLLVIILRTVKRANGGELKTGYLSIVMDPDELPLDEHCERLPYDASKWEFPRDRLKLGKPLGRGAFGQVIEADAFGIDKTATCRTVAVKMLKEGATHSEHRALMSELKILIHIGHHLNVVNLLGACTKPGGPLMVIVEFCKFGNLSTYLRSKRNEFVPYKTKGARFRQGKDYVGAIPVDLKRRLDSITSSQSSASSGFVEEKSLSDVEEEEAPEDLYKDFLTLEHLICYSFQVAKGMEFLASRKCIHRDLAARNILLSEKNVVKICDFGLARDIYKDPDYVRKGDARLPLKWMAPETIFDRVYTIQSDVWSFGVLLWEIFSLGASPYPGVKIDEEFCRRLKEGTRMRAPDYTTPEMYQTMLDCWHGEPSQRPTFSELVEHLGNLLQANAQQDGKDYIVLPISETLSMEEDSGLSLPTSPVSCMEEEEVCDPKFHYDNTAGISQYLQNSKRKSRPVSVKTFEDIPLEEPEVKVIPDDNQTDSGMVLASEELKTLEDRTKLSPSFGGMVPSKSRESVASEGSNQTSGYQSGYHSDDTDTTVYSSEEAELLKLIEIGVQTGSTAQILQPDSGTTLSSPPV
The target is the same in test [4]. The test can be described thus: Inhibition of VEGFR-2 (unknown origin) at 25 uM incubated for 90 mins by Kinase-Glo MAX reagent based luminescence analysis relative to control. In a few lines: (§2)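 A VEGFR-2 (KDR) kinase kit was used. Compound was made in DMSO and diluted in 1× kinase buffer 1, with matched DMSO in all wells. Master mix and compound were combined, and the reaction was started with diluted VEGFR-2 kinase, then incubated at 30 °C for 45 min. Kinase-Glo MAX reagent was added for 15 min at room temperature before luminescence was read. Blank and positive-control wells were included.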

For test [5], the system named is HCC1806. Nature of the test: Induction of apoptosis in human HCC1806 cells assessed as proportion of early apoptotic cells at 3 uM incubated for 24 hrs by AnnexinV-FITC/PI staining based flow cytometry (reference value: 5.32 %). The test is classed as functional.
The test system of test [6] is HCC1806. The test can be described thus: Induction of apoptosis in human HCC1806 cells assessed as proportion of viable cells at 3 uM incubated for 24 hrs by AnnexinV-FITC/PI staining based flow cytometry (reference value: 86.0 %). In kind it is functional.
The test system of test [7] is HCC1806. The test can be described thus: Induction of apoptosis in human HCC1806 cells assessed as proportion of necrotic cells at 6 uM incubated for 24 hrs by AnnexinV-FITC/PI staining based flow cytometry (reference value: 3.40 %). The test is classed as functional.
The test system of test [8] is HCC1806. Nature of the test: Induction of apoptosis in human HCC1806 cells assessed as proportion of late apoptotic cells at 6 uM incubated for 24 hrs by AnnexinV-FITC/PI staining based flow cytometry (reference value: 5.29 %). In kind it is functional.
Test [9] has as its system HCC1806. The test can be described thus: Induction of apoptosis in human HCC1806 cells assessed as proportion of late apoptotic cells at 3 uM incubated for 24 hrs by AnnexinV-FITC/PI staining based flow cytometry (reference value: 5.29 %). In kind it is functional.
Test [10] has as its target Vascular endothelial growth factor receptor 2 (Homo sapiens) (UniProt P35968). Nature of the test: Inhibition of VEGFR-2 (unknown origin) at 100 uM incubated for 90 mins by Kinase-Glo MAX reagent based luminescence analysis relative to control. The procedure, abridged: as §2
The subject of test [11] is HCC1806. Nature of the test: Induction of apoptosis in human HCC1806 cells assessed as proportion of early apoptotic cells at 6 uM incubated for 24 hrs by AnnexinV-FITC/PI staining based flow cytometry (reference value: 5.32 %). The test is classed as functional.
Test [12] relates to HCC1806. The test can be described thus: Induction of apoptosis in human HCC1806 cells assessed as proportion of necrotic cells at 3 uM incubated for 24 hrs by AnnexinV-FITC/PI staining based flow cytometry (reference value: 3.40 %). In kind it is functional.

The structures appear in SMILES notation.

The results in this text go back to ChEMBL document CHEMBL6114937, “Synthesis and anti-tumor activity of new benzofuran-based chalcone derivatives as potent VEGFR-2 inhibitors” (RSC Med Chem, 2025).

`COc1cc2ncnc(Nc3ccc4oc(C(=O)/C=C/c5ccc(N6CCN(C)CC6)cc5)cc4c3)c2cc1OC`: the IC50 in the test on HCC1806 [1], in the test with HeLa and in the test on A549 was above 25 µM each time.

On to `COc1cc2ncnc(Nc3ccc4oc(C(=O)/C=C/c5ccc(Cl)cc5)cc4c3)c2cc1OC`, for which the IC50 in the test with HCC1806 [1], in the test on HeLa and in the test with A549 was above 25 µM throughout.

As for `COc1cc2ncnc(Nc3ccc4oc(C(=O)/C=C/c5ccccn5)cc4c3)c2cc1OC`, the concentration for half-maximal inhibition (IC50) in the test with HCC1806 [1], in the test on HeLa and with A549 was above 25 µM throughout.

In the case of `COc1cc2ncnc(Nc3ccc4oc(C(=O)/C=C/c5c[nH]c6ccc(Br)cc56)cc4c3)c2cc1OC`, the 50% inhibitory concentration (IC50) with HCC1806 [1], with HeLa and in the test on A549 was above 25 µM throughout.

With `COc1cc2ncnc(Nc3ccc4oc(C(=O)/C=C/c5ccc(N(C)C)cc5)cc4c3)c2cc1OC`, the IC50 in the test on HCC1806 [1], with HeLa and in the test on A549 was above 25 µM throughout.

Take `COc1cc2ncnc(Nc3ccc4oc(C(=O)/C=C/c5c[nH]c6ccccc56)cc4c3)c2cc1OC`: the IC50 with HCC1806 [1] is 9.52 µM; in the test with HeLa it was 4.95 µM; with A549 it was above 25 µM.

Take `COc1cc(/C=C/C(=O)c2cc3cc(Nc4ncnc5cc(OC)c(OC)cc45)ccc3o2)cc(OC)c1`: the Activity is 47.7% with HCC1806 [2]; 6.91% with HCC1806 [5]; 77.6% in the test with HCC1806 [6]; 10% in the test with HCC1806 [7]; 29.4% with HCC1806 [8]; 9.05% in the test on HCC1806 [9]. Further, the Activity with HCC1806 [11] is on record as 12.8%; in the test on HCC1806 [12], 6.44%. Further, the results for the inhibition in test [3], in test [4] and in test [10] were 16%, 10% and 38%, respectively. Further, the results for the IC50 with HCC1806 [1], with HeLa and in the test with A549 were 5.93 µM, 5.61 µM and above 25 µM, respectively.

`COc1cc2ncnc(Nc3ccc4oc(C(=O)/C=C/c5cc6ccccc6o5)cc4c3)c2cc1OC`: the 50% inhibitory concentration (IC50) in the test with HCC1806 [1] was 17.1 µM; with HeLa, above 25 µM; in the test with A549, above 25 µM.

On to `COc1ccc(/C=C/C(=O)c2cc3cc(Nc4ncnc5cc(OC)c(OC)cc45)ccc3o2)cc1OC`, for which the IC50 in the test on HCC1806 [1], with HeLa and with A549 was above 25 µM in each case.

Take `COc1cc2ncnc(Nc3ccc4oc(C(=O)/C=C/c5ccc(F)c(F)c5)cc4c3)c2cc1OC`: the half-maximal inhibitory concentration (IC50) was 16.6 µM in the test on HCC1806 [1], above 25 µM in the test on HeLa and above 25 µM in the test with A549.

In the case of `COc1cc2ncnc(Nc3ccc4oc(C(=O)/C=C/c5ccccc5)cc4c3)c2cc1OC`, the half-maximal inhibitory concentration (IC50) with HCC1806 [1] worked out at 7.03 µM; with HeLa, 3.18 µM; in the test with A549 it was 21.6 µM.

Take `COc1cc2ncnc(Nc3ccc4oc(C(=O)/C=C/c5ccc(O)cc5)cc4c3)c2cc1OC`: the results for the IC50 in the test on HCC1806 [1], with HeLa and in the test on A549 were 6.6 µM, 6.19 µM and 6.27 µM, respectively.

With `COc1cc2ncnc(Nc3ccc4oc(C(=O)/C=C/c5cccs5)cc4c3)c2cc1OC`, the half-inhibitory concentration (IC50) in the test on HCC1806 [1], with HeLa and in the test with A549 was above 25 µM in each case.

For `COc1cc2ncnc(Nc3ccc4oc(C(=O)/C=C/c5ccc(N6CCOCC6)cc5)cc4c3)c2cc1OC`, the IC50 in the test with HCC1806 [1], in the test with HeLa and with A549 was above 25 µM each time.

With `COc1cc2ncnc(Nc3ccc4oc(C(=O)/C=C/c5ccncc5)cc4c3)c2cc1OC`, the 50% inhibitory concentration (IC50) was 6.4 µM in the test on HCC1806 [1], 6.36 µM in the test with HeLa and above 25 µM in the test on A549.

As to `COc1cc2ncnc(Nc3ccc4oc(C(=O)/C=C/c5ccc(C)o5)cc4c3)c2cc1OC`, the IC50 in the test on HCC1806 [1], in the test with HeLa and in the test on A549 was above 25 µM each time.

Turning to `COc1cc2ncnc(Nc3ccc4oc(C(=O)/C=C/c5ccc(-n6cccn6)cc5)cc4c3)c2cc1OC`, the IC50 with HCC1806 [1], with HeLa and in the test on A549 was above 25 µM throughout.

In the case of `COc1cc2ncnc(Nc3ccc4oc(C(=O)/C=C/c5ccc(Br)cc5)cc4c3)c2cc1OC`, the results for the IC50 with HCC1806 [1], with HeLa and with A549 were 18.4 µM, 24.8 µM and above 25 µM, respectively.

By IC50 is commonly meant the midpoint of a concentration-inhibition curve. A word on the inhibition: it is the relative decrease from the control value, in per cent.
